Laboratory results taken from the M2OR odorant receptor database.
Substitutions are numbered along the chain they refer to.

Columns and labels:
Conditions in all cases: stereoisomer not certain
[1] = target: T1, UniProt L7MU75
T1 sequence (whole entry): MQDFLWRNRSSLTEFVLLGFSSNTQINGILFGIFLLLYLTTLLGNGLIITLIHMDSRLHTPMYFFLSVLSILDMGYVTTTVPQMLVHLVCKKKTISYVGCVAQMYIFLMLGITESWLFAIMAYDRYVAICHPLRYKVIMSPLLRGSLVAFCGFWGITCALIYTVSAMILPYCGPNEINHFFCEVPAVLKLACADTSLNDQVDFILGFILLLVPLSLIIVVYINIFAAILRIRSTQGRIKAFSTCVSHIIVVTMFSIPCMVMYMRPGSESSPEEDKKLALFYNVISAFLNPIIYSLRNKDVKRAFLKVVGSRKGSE
Procedure, shortened: (§1)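 Values were gathered from published papers (main text and supplementary material), with extra details requested from the original authors when needed, and checked for typos and inconsistencies. Each receptor–molecule pair is called responsive (active) if the original authors judged the measured signal statistically different from baseline, and non-responsive (inactive) otherwise. Assay methods varied by source, often transient mammalian cell-line luciferase assays. Recorded details include cell line, G-protein, co-transfected protein and tags.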

[2] = target: T2, UniProt L7N210
T2 sequence (whole entry): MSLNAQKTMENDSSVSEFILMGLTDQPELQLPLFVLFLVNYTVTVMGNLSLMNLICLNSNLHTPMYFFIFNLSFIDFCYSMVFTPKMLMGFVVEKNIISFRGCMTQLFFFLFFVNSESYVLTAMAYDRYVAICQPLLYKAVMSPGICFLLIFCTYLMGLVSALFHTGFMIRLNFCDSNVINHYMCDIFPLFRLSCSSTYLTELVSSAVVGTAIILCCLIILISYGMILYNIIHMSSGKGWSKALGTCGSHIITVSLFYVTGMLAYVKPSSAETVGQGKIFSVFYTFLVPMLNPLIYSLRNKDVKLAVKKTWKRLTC
Procedure, shortened: as §1

[3] = target: T3, UniProt Q3KPB0
T3 sequence (whole entry): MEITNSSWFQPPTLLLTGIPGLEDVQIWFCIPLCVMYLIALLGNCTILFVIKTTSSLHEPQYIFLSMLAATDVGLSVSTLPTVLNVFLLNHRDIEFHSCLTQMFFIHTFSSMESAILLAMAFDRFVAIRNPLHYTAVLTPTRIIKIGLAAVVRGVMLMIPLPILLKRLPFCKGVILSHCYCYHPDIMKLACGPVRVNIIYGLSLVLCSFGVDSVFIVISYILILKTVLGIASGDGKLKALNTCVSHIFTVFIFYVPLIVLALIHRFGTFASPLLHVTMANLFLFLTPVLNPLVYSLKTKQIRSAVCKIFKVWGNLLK
Procedure, shortened: as §1

[4] = target: T4, UniProt Q3U0P3
T4 sequence (whole entry): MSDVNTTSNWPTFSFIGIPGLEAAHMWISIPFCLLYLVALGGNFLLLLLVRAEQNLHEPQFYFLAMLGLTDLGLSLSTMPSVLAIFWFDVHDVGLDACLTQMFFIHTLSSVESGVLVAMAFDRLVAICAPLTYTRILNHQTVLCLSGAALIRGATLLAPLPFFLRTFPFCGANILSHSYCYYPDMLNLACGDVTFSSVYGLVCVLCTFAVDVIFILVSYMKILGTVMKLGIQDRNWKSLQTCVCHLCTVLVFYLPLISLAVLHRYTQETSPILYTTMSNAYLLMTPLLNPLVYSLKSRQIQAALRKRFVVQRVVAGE
Procedure, shortened: as §1

[5] = target: T5, UniProt Q7TQU8
T5 sequence (whole entry): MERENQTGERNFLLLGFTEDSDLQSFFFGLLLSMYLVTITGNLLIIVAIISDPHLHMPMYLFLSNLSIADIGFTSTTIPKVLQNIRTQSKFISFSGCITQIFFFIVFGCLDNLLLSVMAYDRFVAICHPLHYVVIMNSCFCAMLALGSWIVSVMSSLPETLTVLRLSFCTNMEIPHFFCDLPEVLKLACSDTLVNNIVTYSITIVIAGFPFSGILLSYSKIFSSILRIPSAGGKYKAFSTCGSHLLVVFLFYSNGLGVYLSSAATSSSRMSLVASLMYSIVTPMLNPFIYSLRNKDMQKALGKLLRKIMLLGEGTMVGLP
Procedure, shortened: as §1

[6] = target: T6, UniProt Q7TR79
T6 sequence (whole entry): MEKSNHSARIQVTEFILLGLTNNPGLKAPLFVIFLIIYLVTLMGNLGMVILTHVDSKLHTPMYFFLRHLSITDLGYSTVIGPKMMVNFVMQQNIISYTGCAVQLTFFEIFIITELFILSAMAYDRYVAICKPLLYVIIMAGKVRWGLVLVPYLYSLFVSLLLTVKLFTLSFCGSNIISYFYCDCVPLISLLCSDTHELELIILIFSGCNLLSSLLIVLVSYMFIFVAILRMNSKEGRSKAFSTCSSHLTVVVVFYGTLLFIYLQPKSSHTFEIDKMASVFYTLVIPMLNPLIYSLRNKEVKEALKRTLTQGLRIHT
Procedure, shortened: as §1

[7] = target: T7, UniProt L7N0P5
T7 sequence (whole entry): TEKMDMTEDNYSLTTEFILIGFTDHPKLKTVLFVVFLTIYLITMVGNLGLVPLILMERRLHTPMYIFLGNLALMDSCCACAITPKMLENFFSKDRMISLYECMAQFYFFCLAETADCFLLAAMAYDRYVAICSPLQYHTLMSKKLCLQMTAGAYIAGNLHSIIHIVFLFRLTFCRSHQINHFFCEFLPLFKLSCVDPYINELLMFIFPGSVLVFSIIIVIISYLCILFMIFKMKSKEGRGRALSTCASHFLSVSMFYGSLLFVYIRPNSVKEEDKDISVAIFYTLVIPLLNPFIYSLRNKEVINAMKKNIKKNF
Procedure, shortened: as §1

[8] = target: T8, UniProt Q7TRM0
T8 sequence (whole entry): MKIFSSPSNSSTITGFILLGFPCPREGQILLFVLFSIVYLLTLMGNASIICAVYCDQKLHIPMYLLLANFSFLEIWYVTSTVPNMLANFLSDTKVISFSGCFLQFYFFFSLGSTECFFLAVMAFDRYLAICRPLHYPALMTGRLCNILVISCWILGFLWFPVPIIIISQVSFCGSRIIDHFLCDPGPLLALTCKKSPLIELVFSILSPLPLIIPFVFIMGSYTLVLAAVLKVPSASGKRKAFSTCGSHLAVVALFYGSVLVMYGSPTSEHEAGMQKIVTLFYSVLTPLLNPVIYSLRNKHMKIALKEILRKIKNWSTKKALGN
Procedure, shortened: as §1

[9] = target: T9, UniProt Q7TRN9
T9 sequence (whole entry): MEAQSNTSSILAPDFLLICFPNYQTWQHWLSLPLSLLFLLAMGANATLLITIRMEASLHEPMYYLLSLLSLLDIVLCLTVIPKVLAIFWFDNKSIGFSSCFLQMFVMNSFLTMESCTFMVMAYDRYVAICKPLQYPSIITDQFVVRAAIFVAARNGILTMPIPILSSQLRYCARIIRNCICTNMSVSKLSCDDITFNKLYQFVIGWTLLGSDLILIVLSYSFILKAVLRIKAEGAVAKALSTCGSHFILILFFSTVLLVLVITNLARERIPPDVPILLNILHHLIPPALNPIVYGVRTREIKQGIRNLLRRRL
Procedure, shortened: as §1

[10] = target: UniProt L7N1Y8
Chain of UniProt L7N1Y8 (L7N1Y8 as listed by the source): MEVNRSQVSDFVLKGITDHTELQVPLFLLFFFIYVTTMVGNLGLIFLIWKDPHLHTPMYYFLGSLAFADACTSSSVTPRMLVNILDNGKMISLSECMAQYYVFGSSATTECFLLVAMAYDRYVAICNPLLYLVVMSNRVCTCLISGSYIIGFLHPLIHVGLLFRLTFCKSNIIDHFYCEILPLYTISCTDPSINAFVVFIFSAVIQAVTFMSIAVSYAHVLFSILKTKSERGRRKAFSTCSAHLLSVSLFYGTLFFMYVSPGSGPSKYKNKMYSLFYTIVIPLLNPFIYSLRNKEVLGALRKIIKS
Procedure, shortened: as §1

[11] = target: T10, UniProt Q7TQV4
T10 sequence (whole entry): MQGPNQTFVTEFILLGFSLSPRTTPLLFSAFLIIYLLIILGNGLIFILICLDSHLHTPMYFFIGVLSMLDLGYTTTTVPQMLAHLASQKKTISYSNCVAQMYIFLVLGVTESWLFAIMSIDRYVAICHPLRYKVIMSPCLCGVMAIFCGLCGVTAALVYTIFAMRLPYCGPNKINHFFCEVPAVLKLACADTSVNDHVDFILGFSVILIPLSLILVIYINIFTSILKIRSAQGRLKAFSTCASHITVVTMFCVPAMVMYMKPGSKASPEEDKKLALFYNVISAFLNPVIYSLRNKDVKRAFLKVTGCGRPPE
Procedure, shortened: as §1

[12] = target: T11, UniProt Q7TR71
T11 sequence (whole entry): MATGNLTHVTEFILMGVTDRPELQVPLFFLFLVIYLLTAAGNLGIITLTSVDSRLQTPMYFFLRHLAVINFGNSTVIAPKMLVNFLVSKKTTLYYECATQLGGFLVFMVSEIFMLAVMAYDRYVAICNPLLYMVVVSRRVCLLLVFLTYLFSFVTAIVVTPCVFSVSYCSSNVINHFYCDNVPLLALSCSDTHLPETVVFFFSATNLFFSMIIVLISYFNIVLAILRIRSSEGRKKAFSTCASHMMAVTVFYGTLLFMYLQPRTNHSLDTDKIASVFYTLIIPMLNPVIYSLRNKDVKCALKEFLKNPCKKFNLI
Procedure, shortened: as §1

[13] = target: UniProt Q7TR75
Chain of UniProt Q7TR75 (Q7TR75 as listed by the source): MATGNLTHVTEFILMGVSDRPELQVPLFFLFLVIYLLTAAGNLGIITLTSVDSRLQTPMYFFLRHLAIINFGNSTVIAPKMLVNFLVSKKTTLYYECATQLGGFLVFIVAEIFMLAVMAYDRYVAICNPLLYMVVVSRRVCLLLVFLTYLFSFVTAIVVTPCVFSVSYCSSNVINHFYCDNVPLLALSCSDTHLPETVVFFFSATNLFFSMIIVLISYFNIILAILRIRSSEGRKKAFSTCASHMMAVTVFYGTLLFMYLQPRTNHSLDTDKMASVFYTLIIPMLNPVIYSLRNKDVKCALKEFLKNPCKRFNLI
Procedure, shortened: as §1

[14] = target: T12, UniProt Q7TRA1
T12 sequence (whole entry): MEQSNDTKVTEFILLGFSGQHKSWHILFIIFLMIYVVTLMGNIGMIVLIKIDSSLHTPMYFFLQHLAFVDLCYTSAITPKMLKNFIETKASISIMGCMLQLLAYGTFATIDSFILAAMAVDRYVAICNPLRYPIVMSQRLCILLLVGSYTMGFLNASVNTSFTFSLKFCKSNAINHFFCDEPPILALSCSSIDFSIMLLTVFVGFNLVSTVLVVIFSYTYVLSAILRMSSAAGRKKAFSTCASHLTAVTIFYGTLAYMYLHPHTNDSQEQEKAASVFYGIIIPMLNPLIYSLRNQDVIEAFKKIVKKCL
Procedure, shortened: as §1

[15] = target: T13, UniProt Q7TRA2
T13 sequence (whole entry): T12 sequence (whole entry) with S18A, I86T, I94F, M95I, S112C, V208L, T219I, V221I, V305A
Procedure, shortened: as §1

[16] = target: T14, UniProt Q7TRA3
T14 sequence (whole entry): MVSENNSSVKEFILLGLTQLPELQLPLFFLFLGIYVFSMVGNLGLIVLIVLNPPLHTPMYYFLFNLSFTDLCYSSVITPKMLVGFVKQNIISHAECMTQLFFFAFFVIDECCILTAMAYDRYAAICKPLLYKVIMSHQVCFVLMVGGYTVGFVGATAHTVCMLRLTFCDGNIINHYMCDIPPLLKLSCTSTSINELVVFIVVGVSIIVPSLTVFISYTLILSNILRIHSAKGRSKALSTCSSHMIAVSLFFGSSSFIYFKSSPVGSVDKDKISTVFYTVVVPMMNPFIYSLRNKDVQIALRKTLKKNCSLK
Procedure, shortened: as §1

[17] = target: UniProt Q7TRB8
Chain of UniProt Q7TRB8 (Q7TRB8 as listed by the source): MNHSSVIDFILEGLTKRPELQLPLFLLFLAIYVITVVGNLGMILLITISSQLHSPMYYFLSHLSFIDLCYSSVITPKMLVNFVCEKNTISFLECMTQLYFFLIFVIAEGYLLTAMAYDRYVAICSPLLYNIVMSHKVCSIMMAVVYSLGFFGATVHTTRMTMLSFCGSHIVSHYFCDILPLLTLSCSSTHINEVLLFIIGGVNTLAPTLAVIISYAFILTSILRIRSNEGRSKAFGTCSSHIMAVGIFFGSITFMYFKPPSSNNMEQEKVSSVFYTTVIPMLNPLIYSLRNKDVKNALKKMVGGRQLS
Procedure, shortened: as §1

[18] = target: T15, UniProt Q7TRE4
T15 sequence (whole entry): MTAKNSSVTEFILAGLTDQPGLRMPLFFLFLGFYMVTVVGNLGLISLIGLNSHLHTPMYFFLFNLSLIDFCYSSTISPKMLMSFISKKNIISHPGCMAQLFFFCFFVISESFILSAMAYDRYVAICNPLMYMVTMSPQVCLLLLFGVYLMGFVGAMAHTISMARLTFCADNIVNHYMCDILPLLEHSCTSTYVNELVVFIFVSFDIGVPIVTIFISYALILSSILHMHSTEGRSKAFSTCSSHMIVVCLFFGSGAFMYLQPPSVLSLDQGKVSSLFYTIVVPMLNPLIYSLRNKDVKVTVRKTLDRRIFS
Procedure, shortened: as §1

Measured: odorant receptor agonist call

C1CCOC1
inactive: [1] | [2] | [3] | [4] | [5] | [6]

CCC=CCCC=CC=O
inactive: [1] | [2] | [3] | [4] | [5] | [6]

CCc1cnc(C)c(C)n1
inactive: [7]

Cc1cnccn1
active: [7]

O=C(O)CCCBr
inactive: [8] | [9]

O=C(OCc1ccccc1)c1ccccc1O
inactive: [1] | [2] | [4] | [5] | [6]

O=C1CCOc2ccccc21
active: [10] | [2] | [12] | [13] | [16]
inactive: [3] | [4] | [5] | [11] | [6] | [14] | [15] | [17] | [18]

Cc1cnc(C)cn1
active: [7]

CCCCCCC(=O)[O-].[H+]
inactive: [1] | [2] | [11] | [12] | [16] | [18] | [8]
active: [9]
